Test results published in ChEMBL document CHEMBL4610117 (J Med Chem, 2020).
Activity calls are given as the source filed them. The calls are words filed in the database; no cut-off is given here.

Key:
[1] = Clearance in human hepatocytes at 1 uM measured after 2 to 90 mins by LC-MS/MS analysis; format: ADME, cell-based, Hepatocyte
[2] = Clearance in Han-Wistar rat hepatocytes at 1 uM measured after 2 to 90 mins by LC-MS/MS analysis; format: ADME, cell-based, Hepatocyte
[3] = Volume of distribution at steady state in Wistar rat at 0.3 to 0.5 mg/kg, iv administered as bolus dose by LC-MS/MS analysis; format: ADME, organism-based; conditions: in vivo, read-out: Vdss
[4] = biological target: Serine-protein kinase ATM (Homo sapiens, UniProt Q13315); assay: Inhibition of N-terminally FLAG-tagged recombinant full-length ATM (unknown origin) expressed in […] cells using biotin-PEG2-SVEPPLSQETFSD as substrate preincubated for 15 mins followed by substrate addition and measured after 90 mins by TR-FRET assay
Summary of the method: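 Full-length N-terminal FLAG ATM from HEK293-6E, anti-FLAG purified, typically 15 nM. Compound was pre-bound 15 min at 22 °C in HEPES pH 7.0 buffer with MgCl2, KCl, DTT, BSA and Igepal. The reaction ran with 10 μM ATP and 1 μM peptide (final) for 90 min at 22 °C and was stopped with EDTA, streptavidin-XL665 and Eu anti-phospho-p53(Ser15). […] 11 concentrations, 20 μM–0.07 nM, in duplicate.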

[5] = biological target: Phosphatidylinositol 4,5-bisphosphate 3-kinase catalytic subunit beta isoform (Homo sapiens, UniProt P42338); assay: Inhibition of PI3Kbeta (unknown origin)
Sequence of Phosphatidylinositol 4,5-bisphosphate 3-kinase catalytic subunit beta isoform (P42338 whole entry, the tested form may be a part, canonical isoform): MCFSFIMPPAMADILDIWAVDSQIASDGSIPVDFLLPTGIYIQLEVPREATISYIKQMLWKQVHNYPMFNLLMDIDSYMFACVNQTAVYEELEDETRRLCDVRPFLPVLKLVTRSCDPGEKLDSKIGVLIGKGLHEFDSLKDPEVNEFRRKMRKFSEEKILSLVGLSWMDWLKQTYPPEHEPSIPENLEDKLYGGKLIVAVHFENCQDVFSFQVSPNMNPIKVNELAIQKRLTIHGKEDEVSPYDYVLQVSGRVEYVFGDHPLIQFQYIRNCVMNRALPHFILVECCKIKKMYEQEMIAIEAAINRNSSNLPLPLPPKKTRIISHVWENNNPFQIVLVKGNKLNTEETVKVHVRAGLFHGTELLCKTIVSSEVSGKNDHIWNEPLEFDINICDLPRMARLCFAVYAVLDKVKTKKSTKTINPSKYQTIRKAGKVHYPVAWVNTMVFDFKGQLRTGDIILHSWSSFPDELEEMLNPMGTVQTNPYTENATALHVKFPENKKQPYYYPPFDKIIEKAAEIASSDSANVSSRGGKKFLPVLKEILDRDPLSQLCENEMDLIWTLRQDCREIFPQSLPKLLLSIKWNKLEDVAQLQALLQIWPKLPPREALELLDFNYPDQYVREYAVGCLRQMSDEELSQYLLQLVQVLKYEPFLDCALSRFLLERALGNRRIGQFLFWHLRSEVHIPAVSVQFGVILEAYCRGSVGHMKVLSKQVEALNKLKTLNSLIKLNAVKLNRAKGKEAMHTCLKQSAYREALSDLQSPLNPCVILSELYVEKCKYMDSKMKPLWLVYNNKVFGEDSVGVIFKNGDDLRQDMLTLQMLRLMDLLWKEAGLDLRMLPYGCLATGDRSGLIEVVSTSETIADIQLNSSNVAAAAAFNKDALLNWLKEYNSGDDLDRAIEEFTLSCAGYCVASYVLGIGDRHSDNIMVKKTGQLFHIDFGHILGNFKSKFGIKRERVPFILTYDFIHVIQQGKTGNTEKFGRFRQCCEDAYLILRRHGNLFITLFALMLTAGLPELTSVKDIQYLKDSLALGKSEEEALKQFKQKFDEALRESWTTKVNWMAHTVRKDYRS

[6] = biological target: Serine/threonine-protein kinase mTOR (Homo sapiens, UniProt P42345); assay: Binding affinity to wild-type human partial length mTOR (L1382 to W2549 residues) expressed in mammalian expression system by Kinomescan method
[7] = biological target: Serine/threonine-protein kinase RIO2 (Homo sapiens, UniProt Q9BVS4); assay: Binding affinity to wild-type human partial length RIOK2 (M1 to D313 residues) expressed in mammalian expression system by Kinomescan method
Sequence of Serine/threonine-protein kinase RIO2 (Q9BVS4 whole entry, the tested form may be a part): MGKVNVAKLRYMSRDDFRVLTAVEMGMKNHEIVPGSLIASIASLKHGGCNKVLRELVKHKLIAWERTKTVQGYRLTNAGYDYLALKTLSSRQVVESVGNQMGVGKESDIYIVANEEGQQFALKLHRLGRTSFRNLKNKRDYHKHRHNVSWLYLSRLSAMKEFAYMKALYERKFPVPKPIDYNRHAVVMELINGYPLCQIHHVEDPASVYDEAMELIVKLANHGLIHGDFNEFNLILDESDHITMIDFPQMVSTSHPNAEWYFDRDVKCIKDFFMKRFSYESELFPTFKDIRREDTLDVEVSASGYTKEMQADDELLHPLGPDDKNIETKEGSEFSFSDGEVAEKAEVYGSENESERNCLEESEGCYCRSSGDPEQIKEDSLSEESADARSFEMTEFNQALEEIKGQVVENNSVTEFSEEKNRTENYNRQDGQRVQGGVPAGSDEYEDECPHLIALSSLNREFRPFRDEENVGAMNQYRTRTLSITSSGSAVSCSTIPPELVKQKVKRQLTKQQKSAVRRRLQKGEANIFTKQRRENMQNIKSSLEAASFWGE

[8] = Protein binding in human plasma assessed as unbound fraction at 3 uM measured after 7 hrs by LC-MS/MS analysis; format: ADME, cell-free
[9] = Clearance in Beagle dog at 0.3 to 0.5 mg/kg, iv administered as bolus dose by LC-MS/MS analysis; format: ADME, organism-based, Canis lupus familiaris; conditions: in vivo
[10] = Volume of distribution at steady state in NMRI mouse at 0.3 to 0.5 mg/kg, iv administered as bolus dose by LC-MS/MS analysis; format: ADME, organism-based; conditions: in vivo
[11] = Volume of distribution at steady state in Beagle dog at 0.3 to 0.5 mg/kg, iv administered as bolus dose by LC-MS/MS analysis; format: ADME, organism-based, Canis lupus familiaris; conditions: in vivo, read-out: Vdss
[12] = Oral bioavailability in Beagle dog at 0.6 to 1 mg/kg by LC-MS/MS analysis; format: ADME, organism-based, Canis lupus familiaris; conditions: in vivo
[13] = biological target: Serine/threonine-protein kinase ATR (Homo sapiens, UniProt Q13535); assay: In vivo inhibition of ATR in human SUDHL8 cells harboring ATM K1964E mutant xenografted CB-17 mouse assessed as reduction in ATR phosphorylation at 50 mg/kg, po bid dosed every 3 days followed by 4 days interval; format: functional, organism-based
Sequence of Serine/threonine-protein kinase ATR (Q13535 whole entry, looked up): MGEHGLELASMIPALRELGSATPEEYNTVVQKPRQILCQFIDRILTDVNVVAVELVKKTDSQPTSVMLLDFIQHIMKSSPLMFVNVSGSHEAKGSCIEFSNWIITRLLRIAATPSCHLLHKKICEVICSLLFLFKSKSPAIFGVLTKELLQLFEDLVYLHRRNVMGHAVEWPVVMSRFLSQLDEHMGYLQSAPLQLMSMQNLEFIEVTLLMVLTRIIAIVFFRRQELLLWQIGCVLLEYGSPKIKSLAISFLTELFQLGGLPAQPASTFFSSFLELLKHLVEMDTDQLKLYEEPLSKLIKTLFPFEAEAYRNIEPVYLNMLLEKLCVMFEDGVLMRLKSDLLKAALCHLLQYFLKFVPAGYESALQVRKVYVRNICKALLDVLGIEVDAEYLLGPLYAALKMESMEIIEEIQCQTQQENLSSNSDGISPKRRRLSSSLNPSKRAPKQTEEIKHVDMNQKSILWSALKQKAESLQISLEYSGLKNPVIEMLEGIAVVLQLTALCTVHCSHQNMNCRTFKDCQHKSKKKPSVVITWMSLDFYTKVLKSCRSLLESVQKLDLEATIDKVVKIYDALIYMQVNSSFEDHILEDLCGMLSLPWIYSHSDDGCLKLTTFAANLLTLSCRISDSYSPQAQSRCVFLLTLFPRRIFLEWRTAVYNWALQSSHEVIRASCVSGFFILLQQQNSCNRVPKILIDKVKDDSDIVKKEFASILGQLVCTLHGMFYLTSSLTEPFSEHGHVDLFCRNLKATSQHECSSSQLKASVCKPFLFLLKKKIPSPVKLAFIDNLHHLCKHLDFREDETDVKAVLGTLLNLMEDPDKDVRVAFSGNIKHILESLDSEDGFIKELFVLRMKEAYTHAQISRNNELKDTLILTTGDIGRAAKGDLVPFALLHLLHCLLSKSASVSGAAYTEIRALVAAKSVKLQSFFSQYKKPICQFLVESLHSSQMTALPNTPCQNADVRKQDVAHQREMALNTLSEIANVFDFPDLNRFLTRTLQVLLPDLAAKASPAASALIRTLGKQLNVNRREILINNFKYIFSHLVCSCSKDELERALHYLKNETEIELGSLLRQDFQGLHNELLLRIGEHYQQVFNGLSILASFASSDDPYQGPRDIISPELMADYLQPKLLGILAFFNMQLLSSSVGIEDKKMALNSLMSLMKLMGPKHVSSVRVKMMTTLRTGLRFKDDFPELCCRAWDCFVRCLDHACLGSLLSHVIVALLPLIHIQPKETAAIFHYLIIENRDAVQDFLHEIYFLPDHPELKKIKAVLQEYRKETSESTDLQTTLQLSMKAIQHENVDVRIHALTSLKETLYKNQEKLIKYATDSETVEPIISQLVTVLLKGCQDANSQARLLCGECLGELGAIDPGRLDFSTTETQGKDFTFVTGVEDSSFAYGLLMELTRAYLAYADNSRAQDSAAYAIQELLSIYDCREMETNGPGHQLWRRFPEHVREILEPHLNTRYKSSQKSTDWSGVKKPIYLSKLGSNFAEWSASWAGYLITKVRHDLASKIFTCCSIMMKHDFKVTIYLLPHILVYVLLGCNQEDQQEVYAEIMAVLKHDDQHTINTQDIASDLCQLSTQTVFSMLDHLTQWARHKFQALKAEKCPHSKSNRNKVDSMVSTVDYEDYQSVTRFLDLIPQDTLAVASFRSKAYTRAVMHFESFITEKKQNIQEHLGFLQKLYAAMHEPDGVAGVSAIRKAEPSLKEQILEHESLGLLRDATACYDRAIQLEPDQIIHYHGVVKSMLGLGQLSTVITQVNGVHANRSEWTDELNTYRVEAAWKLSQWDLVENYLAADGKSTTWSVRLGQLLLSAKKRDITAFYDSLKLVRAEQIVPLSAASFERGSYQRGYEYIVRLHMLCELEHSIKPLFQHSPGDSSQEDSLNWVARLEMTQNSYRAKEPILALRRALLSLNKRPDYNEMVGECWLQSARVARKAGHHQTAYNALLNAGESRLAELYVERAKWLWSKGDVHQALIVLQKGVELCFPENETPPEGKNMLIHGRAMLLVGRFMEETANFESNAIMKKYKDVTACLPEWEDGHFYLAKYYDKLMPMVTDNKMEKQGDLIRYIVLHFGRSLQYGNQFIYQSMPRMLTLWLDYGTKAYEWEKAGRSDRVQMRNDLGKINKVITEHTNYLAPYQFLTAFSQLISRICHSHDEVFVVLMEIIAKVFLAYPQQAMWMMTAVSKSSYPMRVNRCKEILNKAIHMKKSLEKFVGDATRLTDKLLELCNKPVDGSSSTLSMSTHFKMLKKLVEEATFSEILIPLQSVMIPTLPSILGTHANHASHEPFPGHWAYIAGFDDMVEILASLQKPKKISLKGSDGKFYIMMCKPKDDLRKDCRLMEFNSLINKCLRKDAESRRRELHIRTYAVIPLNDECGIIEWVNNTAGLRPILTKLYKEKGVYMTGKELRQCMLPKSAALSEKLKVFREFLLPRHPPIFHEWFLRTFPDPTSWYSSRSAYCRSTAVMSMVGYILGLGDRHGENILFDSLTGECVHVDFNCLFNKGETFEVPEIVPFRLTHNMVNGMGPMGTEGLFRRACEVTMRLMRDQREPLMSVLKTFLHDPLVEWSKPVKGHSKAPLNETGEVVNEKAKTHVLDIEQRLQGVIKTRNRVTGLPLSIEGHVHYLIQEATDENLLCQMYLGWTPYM

[14] = Antitumor activity against human CR5038 cells xenografted in NOD/SCID mouse assessed as tumor growth at 20 mg/kg, po qd dosed every 2 days followed by 5 days interval for 2 weeks and subsequent dosing at 10 mg/kg in presence of carboplatin relative to control; format: functional
Summary of the method: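 CR5038 human CRC PDX in NOD/SCID mice, n = 10/group. Oral dosing q.d. at 20 mg/kg, reduced to 10 mg/kg from day 14, 2 days on/5 days off. Combined with carboplatin 40 mg/kg i.p. once weekly (1 day on/6 days off). T/C ratio reported versus vehicle and the monotherapies; body weight was monitored.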

[15] = Toxicity in NOD/SCID mouse xenografted with human CR5038 cells assessed as body weight loss at 20 mg/kg, po qd dosed every 2 days followed by 5 days for 2 weeks and subsequent dosing at 10 mg/kg interval measured on day 11 to 14 and 28 to 31 in presence of carboplatin relative to control; format: organism-based; conditions: in vivo

C[C@@H]1COCCN1c1cc(-c2ccnn2C)c2ccnc(-c3ccn[nH]3)c2n1 [ELIMUSERTIB]
CLH [1]: 6.83 mL/min/kg | CLH [2]: 12.3 mL/min/kg | Vd [3]: 1.7 L/kg | IC50 [4]: 1420 nM | IC50 [5]: 3270 nM | Kd [6]: 24 nM | Kd [7]: 660 nM | fraction unbound at 7 h, 3 µM [8]: 0.03 | clearance [9]: 13.2 mL/min/kg | Vdss [10]: 8.8 L/kg | Vd [11]: 1 L/kg | bioavailability [12]: 51% | inhibition [13]: Active | T/C [14]: 0.34 | Activity [15]: < 10%
